The values that follow come from ChEMBL document CHEMBL1121772, “Synthesis and beta-lactamase inhibitory properties of 2 beta-(chloromethyl)-2 alpha-methylpenam-3 alpha-carboxylic acid 1,1-dioxide” (1981).

Broadly, the MIC is the lowest concentration that inhibits growth of the organism.

The structures appear in SMILES notation. Values after ≈ are worked out from the molar mass of the structure shown. A value given as a limit tells only on which side of the number the result lay.

Common to all, as to assay type: functional
Experiment [1] relates to Escherichia coli. In words: Minimum inhibitory activity against Escherichia coli A21223. A digest of the protocol:
(§1)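 MICs by agar dilution: organisms were inoculated onto drug-containing agar plates with a multipoint replicating device.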

Experiment [2] deals with Escherichia coli. In words: Minimum inhibitory activity against Escherichia coli A9675. In outline: as §1
In experiment [3] the test system is Staphylococcus aureus. Kind of experiment: Minimum inhibitory activity against Staphylococcus aureus A15091. A digest of the protocol: as §1
Experiment [4] concerns Staphylococcus aureus. Kind of experiment: Minimum inhibitory activity against Staphylococcus aureus A20309. A digest of the protocol:
as §1

Experiment [5] relates to Staphylococcus aureus. Kind of experiment: Minimum inhibitory activity against Staphylococcus aureus A9606. A digest of the protocol: as §1
Experiment [6] is filed under the species Mus musculus. Kind of experiment: Beta-lactamase inhibitory activity against Escherichia coli A21223 using oral mouse protection test in mice. The note with it: read-out: PD50. In outline: (§2)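 Challenge organisms suspended in mucin (2 or 4%) and injected ip into 18-24 g Swiss-Webster (ICR strain) mice. Oral treatment given at 0 and 2 h postchallenge. Observation ran 5 days, and PD50 was calculated by the Spearman-Karber method.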

The species entered for experiment [7] is Mus musculus. Kind of experiment: Beta-lactamase inhibitory activity against Staphylococcus aureus A15091 using oral mouse protection test in mice. The settings on record: read-out: PD50. A digest of the protocol:
as §2

The species named for experiment [8] is Mus musculus. Kind of experiment: Beta-lactamase inhibitory activity against Staphylococcus aureus A20379 using oral mouse protection test in mice. The note with it: read-out: PD50. In outline:
as §2

The species named for experiment [9] is Mus musculus. In words: Beta-lactamase inhibitory activity against Staphylococcus aureus A9606 using oral mouse protection test in mice. The settings on record: for ED50: Mus musculus, po, read-out: PD50. In outline:
as §2

In experiment [10] the target is Beta lactamase TEM-1 (Klebsiella pneumoniae) (UniProt Q7B899). Kind of experiment: Beta-lactamase inhibitory activity from Klebsiella pneumoniae A20634(TEM) and minimum protective concentration was reported.
Beta lactamase TEM-1 (Klebsiella pneumoniae), sequence (Q7B899 as listed by the source): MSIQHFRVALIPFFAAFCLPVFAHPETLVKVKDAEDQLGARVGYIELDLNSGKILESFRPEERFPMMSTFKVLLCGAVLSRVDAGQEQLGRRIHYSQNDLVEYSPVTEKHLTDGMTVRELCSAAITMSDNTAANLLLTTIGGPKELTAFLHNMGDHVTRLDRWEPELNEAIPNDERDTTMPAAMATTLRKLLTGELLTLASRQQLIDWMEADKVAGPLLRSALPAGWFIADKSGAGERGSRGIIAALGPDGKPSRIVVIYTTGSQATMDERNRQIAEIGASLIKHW
Experiment [11] has as its target Beta-lactamase (Staphylococcus aureus) (UniProt P00807). In words: Beta-lactamase inhibitory activity from Staphylococcus aureus A9606 and minimum protective concentration was reported.
The target in experiment [12] is Metallo-beta-lactamase type 2 (Bacteroides fragilis) (UniProt P25910). Kind of experiment: Beta-lactamase inhibitory activity from […] A-22,695 and minimum protective concentration was reported.
Metallo-beta-lactamase type 2 (Bacteroides fragilis), sequence (P25910 whole entry): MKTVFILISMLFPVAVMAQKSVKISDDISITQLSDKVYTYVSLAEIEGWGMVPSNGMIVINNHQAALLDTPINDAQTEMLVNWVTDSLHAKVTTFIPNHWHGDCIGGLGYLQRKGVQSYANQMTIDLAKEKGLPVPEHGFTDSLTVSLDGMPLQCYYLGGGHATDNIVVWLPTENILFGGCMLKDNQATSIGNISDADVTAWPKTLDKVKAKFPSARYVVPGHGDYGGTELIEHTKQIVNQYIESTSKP

Beta-lactamase (Staphylococcus aureus), sequence (P00807 whole entry): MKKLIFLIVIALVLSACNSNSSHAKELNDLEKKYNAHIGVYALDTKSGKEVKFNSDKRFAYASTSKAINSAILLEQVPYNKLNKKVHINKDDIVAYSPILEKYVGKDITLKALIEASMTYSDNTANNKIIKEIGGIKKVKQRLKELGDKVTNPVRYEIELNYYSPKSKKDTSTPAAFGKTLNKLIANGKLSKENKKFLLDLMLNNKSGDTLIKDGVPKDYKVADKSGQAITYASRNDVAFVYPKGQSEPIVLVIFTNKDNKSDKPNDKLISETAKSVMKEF

On to `CC1(C)S[C@@H]2[C@H](NC(=O)[C@H](N)c3ccc(O)cc3)C(=O)N2[C@H]1C(=O)O.O=C(O)[C@H]1/C(=C/CO)O[C@@H]2CC(=O)N21`, for which the MIC against Escherichia coli [1] worked out at 8 µg/mL; against Escherichia coli [2], 2 µg/mL; with Staphylococcus aureus [3], 2 µg/mL; in the experiment on Staphylococcus aureus [4], 2 µg/mL; in the experiment with Staphylococcus aureus [5] it was 2 µg/mL.

Take `CC1(C)S[C@@H]2[C@H](NC(=O)[C@H](N)c3ccc(O)cc3)C(=O)N2[C@H]1C(=O)O.CC1(C)[C@H](C(=O)O)N2C(=O)C[C@H]2S1(=O)=O`: the MIC against Escherichia coli [1] amounted to 4 µg/mL; in the experiment on Escherichia coli [2] it was 4 µg/mL; in the experiment on Staphylococcus aureus [3] it was 2 µg/mL; with Staphylococcus aureus [4] it was 4 µg/mL; against Staphylococcus aureus [5], 2 µg/mL. For the same compound, the ED50 in the experiment filed under Mus musculus [6] came out at 46 mg/kg; in the experiment filed under Mus musculus [7], 160 mg/kg; in the experiment listed under Mus musculus [8] it was 21 mg/kg; in the experiment filed under Mus musculus [9], 15 mg/kg.

Regarding `CC1(C)C(C(=O)O)N2C(=O)C(Cl)C2S1(=O)=O` (stereo not drawn), the values for the MPC in experiment [10] and in experiment [11] were 25 µg/mL and > 100 µg/mL, respectively.

`COc1cccc(OC)c1C(=O)N[C@@H]1C(=O)N2[C@@H](C(=O)O)C(C)(C)S(=O)(=O)[C@H]12`: the MPC is 125 µg/mL in experiment [10] and > 100 µg/mL in experiment [11].

In the case of `CC1(C)S[C@@H]2[C@H](NC(=O)[C@H](N)c3ccc(O)cc3)C(=O)N2[C@H]1C(=O)O.C[C@]1(CCl)[C@H](C(=O)[O-])N2C(=O)C[C@H]2S1(=O)=O.[K+]` [AMOXACILLIN +BL-P2013], the MIC against Escherichia coli [1] came out at 2 µg/mL; in the experiment on Escherichia coli [2], 2 µg/mL; against Staphylococcus aureus [3], 1 µg/mL; against Staphylococcus aureus [4] it was 2 µg/mL; in the experiment with Staphylococcus aureus [5], 1 µg/mL. The ED50 in the experiment listed under Mus musculus [6] is 16 mg/kg; in the experiment listed under Mus musculus [7], 72 mg/kg; in the experiment listed under Mus musculus [8], 34 mg/kg; in the experiment listed under Mus musculus [9] it was 24 mg/kg.

In the case of `CC1(C)S[C@@H]2[C@H](NC(=O)[C@H](N)c3ccc(O)cc3)C(=O)N2[C@H]1C(=O)O` [AMOXICILLIN], the minimum inhibitory concentration (MIC) is 125 µg/mL (≈ 342 µM) against Escherichia coli [1]; 63 µg/mL (≈ 172 µM) against Escherichia coli [2]; > 125 µg/mL in the experiment on Staphylococcus aureus [3]; 125 µg/mL (≈ 342 µM) in the experiment with Staphylococcus aureus [4]; > 125 µg/mL against Staphylococcus aureus [5]. The ED50 in the experiment filed under Mus musculus [6] was > 200 mg/kg; in the experiment filed under Mus musculus [7], > 800 mg/kg; in the experiment filed under Mus musculus [8], > 200 mg/kg; in the experiment listed under Mus musculus [9], > 800 mg/kg.

With `C[C@]1(CCl)[C@H](C(=O)[O-])N2C(=O)C[C@H]2S1(=O)=O.[K+]` [BL-P2013], the MPC is 3.1 µg/mL in experiment [10], 12.5 µg/mL in experiment [12] and 3.1 µg/mL in experiment [11]. Besides, the minimum inhibitory concentration (MIC) against Escherichia coli [1] was > 125 µg/mL; in the experiment on Escherichia coli [2], > 125 µg/mL; against Staphylococcus aureus [3], 125 µg/mL; against Staphylococcus aureus [4] it was 125 µg/mL; in the experiment with Staphylococcus aureus [5], 125 µg/mL. Also, the ED50 in the experiment listed under Mus musculus [6], in the experiment listed under Mus musculus [7], in the experiment listed under Mus musculus [8] and in the experiment listed under Mus musculus [9] was > 200 mg/kg throughout.

As to `O=C(O)[C@H]1/C(=C/CO)O[C@@H]2CC(=O)N21` [CLAVULANIC ACID], the MPC in [10] was 0.1 µg/mL; in experiment [12], 6.3 µg/mL; in experiment [11], 0.4 µg/mL. The MIC in the experiment with Escherichia coli [1], against Escherichia coli [2], against Staphylococcus aureus [3], with Staphylococcus aureus [4] and in the experiment on Staphylococcus aureus [5] was 32 µg/mL (≈ 161 µM) in each case.

For the compound `CC1(C)[C@H](C(=O)O)N2C(=O)C[C@H]2S1(=O)=O` [SULBACTAM], the MPC in experiment [10] was 1.6 µg/mL; in experiment [12] it was 12.5 µg/mL; in experiment [11], 12.5 µg/mL. Also, the MIC against Escherichia coli [1] is > 125 µg/mL; against Escherichia coli [2], 125 µg/mL (≈ 536 µM); in the experiment on Staphylococcus aureus [3], > 125 µg/mL; with Staphylococcus aureus [4] it was > 125 µg/mL; against Staphylococcus aureus [5], > 125 µg/mL. Besides, the ED50 in the experiment filed under Mus musculus [6], in the experiment listed under Mus musculus [7] and in the experiment listed under Mus musculus [8] was > 200 mg/kg each time. The PD50 in the experiment listed under Mus musculus [9] is > 200 mg/kg.
